Published values of several laboratories.
Each line is one published result; the experiments were not run side by side.
Target: Homeodomain-interacting protein kinase 3 (HIPK3, Homo sapiens, UniProt Q9H422)

SMILES | effect on | method | concentration | remaining binding
N[C@H]1CCN(c2nccc(-c3cnn4ncccc34)n2)C1 | binding |  | 1 µM | 91%
COc1cnc(Nc2cccc(S(N)(=O)=O)c2)nc1N1CCN(c2ccccc2)C(=O)C1 | binding | competition with immobilised ligand | 1 µM | 82%
C[C@H]1CCN(c2nccc(-c3cnn4ncccc34)n2)C1 | binding |  | 1 µM | 61%
O=C1NC(c2ccccn2)Sc2ccccc21 (stereo not shown) | cell-free assay | competition with immobilised ligand | 1 µM | 86%
O=C(c1ccc(Nc2ncc(Cl)c(-c3ccc(Cl)s3)n2)cc1)N1CCC(N2CCCC2)CC1 | binding | competition with immobilised ligand | 1 µM | 3.5%
Cc1cc(NC(=O)c2cccc(S(F)(F)(F)(F)F)c2)cc(-n2ccn3nc(-c4cccnc4)cc23)c1 | cell-free assay | competition with immobilised ligand | 1 µM | 88.8%
CN(C)c1nccc(-c2cnc3ncccn23)n1 | binding |  | 1 µM | 46%
O=C(NCC1CCOCC1)c1n[nH]cc1NC(=O)c1c(F)cccc1F | binding | competition with immobilised ligand | 1 µM | 63%
O=C(c1ccc(Nc2nccc(-c3cc4ccccc4s3)n2)cc1)N1CCC(N2CCCC2)CC1 | binding | competition with immobilised ligand | 1 µM | 19%
FC(F)(F)Oc1cccc(-c2cnc3ccc(-c4ccncc4)nn23)c1 | cell-free assay | competition with immobilised ligand | 5 µM | 0.7%
CC(=O)N1CCC(c2ccc(C(=O)NC3=NCCN3)cc2C(F)(F)F)CC1 | cell-free assay | competition with immobilised ligand | 1 µM | 72%
Cc1cnc(Nc2ccc(C(=O)N3CCC(N4CCCC4)CC3)cc2)nc1-c1cc2ccccc2s1 | binding | competition with immobilised ligand | 1 µM | 3.1%
CNC(=O)[C@@H]1CC[C@@H](n2c(-c3ccc4cnccc4c3)nc3ccc(C(=O)NCc4cccc(C(N)=O)c4)cc32)C1 | binding | competition with immobilised ligand | 1 µM | 100%
Cc1cnn2ncc(-c3ccnc(N(C)C)n3)c2c1 | binding |  | 1 µM | 68%
CCC(=O)N[C@H]1CC[C@@H](C(=O)N(C)c2ccc(-c3nc4ccccc4o3)cc2)C1 | cell-free assay | competition with immobilised ligand | 1 µM | 74%
c1cnn2ncc(-c3ccnc(N4CCC45COC5)n3)c2c1 | binding |  | 1 µM | 50%
CCS(=O)(=O)c1cc2cc(C[C@@](O)(CC(C)(C)c3ccc(F)cc3C(N)=O)C(F)(F)F)[nH]c2cn1 | cell-free assay | competition with immobilised ligand | 1 µM | 65%
CN(C)c1ncc(F)c(-c2cnn3ncccc23)n1 | binding |  | 1 µM | 65%
O=C(NCc1ncc(C(F)(F)F)cc1Cl)c1ccc2c(c1)C1(CCS(=O)(=O)CC1)[C@@H](C1CC1)N2S(=O)(=O)c1ccc(F)cc1 | cell-free assay | competition with immobilised ligand | 1 µM | 81%
C=CC(=O)N1CCC(C(=O)NCC(=O)N2CCN(c3nc(-c4cnc(N)nc4C(F)F)nc(N4CCOCC4)n3)CC2)CC1 | binding | competition with immobilised ligand | 1 µM | 100%
O=C(N[C@H]1CCCCC/C=C\C2C[C@@]2(C(=O)O)NC(=O)[C@@H]2C[C@@H](Oc3ccncc3)CN2C1=O)OC1CCCC1 (stereo partly shown) | binding | competition with immobilised ligand | 1 µM | 100%
Nc1ncc2c(n1)-c1c([nH]c3ccc(C#CC4CC4)cc13)CCCC2 | binding | competition with immobilised ligand | 1 µM | 78%
